Values after ≈ are worked out from the molar mass of the structure shown. Where a SMILES comes first, the peptide text is derived from it. Bridges are numbered along the chain shown (N, C = ends). [ ]: non-standard residue; d: D form. Dab = NCC[C@H](N)C(=O)O
Key:
Format in all cases: functional
[1] = test system: Mycobacteroides abscessus; test: Antimycobacterial activity against Mycobacterium abscessus by pesto blue-dye based broth microdilution assay
Staphylococcus aureus = test: Antibacterial activity against Staphylococcus aureus ATCC 29213 after 16 to 18 hrs by CLSI method
Outline: (§1)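 Broth microdilution MIC per CLSI. A single colony from Mueller-Hinton agar is grown overnight in cation-supplemented Mueller-Hinton broth (37 °C, shaking, 18–24 h). Incubation is 37 °C for 16–18 h. MIC is the lowest concentration with no visible growth. Three independent runs, each in duplicate.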

[2] = test system: Mycobacterium tuberculosis; test: Antimycobacterial activity against Mycobacterium tuberculosis H37Rv ATCC 27294 after 7 days by pesto blue-dye based broth microdilution assay; settings: H37Rv ATCC 27294, 168 h
Outline: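 Broth microdilution in Middlebrook 7H9 with 10% ADC-Tween-80 (0.2% glycerol, 0.05% Tween-80). Compound is added from 10 mg/mL DMSO stocks as two-fold dilutions, 64–0.5 mg/L. Plates are incubated 7 days at 37 °C and read with PrestoBlue resazurin dye. MIC is the lowest concentration inhibiting visible growth, three replicates in duplicate.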

Klebsiella pneumoniae = test: Antibacterial activity against Klebsiella pneumoniae ATCC BAA-1705 after 16 to 18 hrs by CLSI method; outline: as §1
Mycobacteroides chelonae = test: Antimycobacterial activity against Mycobacterium chelonae by pesto blue-dye based broth microdilution assay
[3] = test system: Mycolicibacterium fortuitum; test: Antimycobacterial activity against Mycobacterium fortuitum by pesto blue-dye based broth microdilution assay
Pseudomonas aeruginosa = test: Antibacterial activity against Pseudomonas aeruginosa ATCC 27853 after 16 to 18 hrs by CLSI method; outline: as §1
Escherichia coli = test: Antibacterial activity against Escherichia coli ATCC 25922 after 16 to 18 hrs by CLSI method; outline: as §1
Acinetobacter baumannii = test: Antibacterial activity against Acinetobacter baumannii BAA-1605 after 16 to 18 hrs by CLSI method; outline: as §1

SMILES	MIC [1] [µg/mL]	MIC (Staphylococcus aureus) [µg/mL]	MIC [2] [µg/mL]	MIC (Klebsiella pneumoniae) [µg/mL]	MIC (Mycobacteroides chelonae) [µg/mL]	MIC [3] [µg/mL]	MIC (Pseudomonas aeruginosa) [µg/mL]	MIC (Escherichia coli) [µg/mL]	MIC (Acinetobacter baumannii) [µg/mL]
Cc1cccc(-n2cc(COc3cccc(-n4c(C)nc5ccccc5c4=O)c3)nn2)c1	> 64	> 64	> 64	> 64	> 64	> 64	> 64	> 64	> 64
Cc1nc2ccccc2c(=O)n1-c1cccc(OCc2cn(-c3ccc(Cl)cc3)nn2)c1	> 64	> 64	> 64	> 64	> 64	> 64	> 64	> 64	> 64
Cc1nc2ccccc2c(=O)n1-c1cccc(OCc2cn(-c3ccc(O)cc3)nn2)c1	> 64	> 64	64 (≈ 150 µM)	> 64	> 64	> 64	> 64	> 64	> 64
N#Cc1ccc(/C=C/c2nc3ccccc3c(=O)n2-c2ccc(OCc3cn(Cc4ccc(Br)cc4)nn3)cc2)cc1	> 64	> 64	> 64	> 64	> 64	> 64	> 64	> 64	> 64
Cc1cccc2c(=O)n(-c3cccc(OCc4cn(-c5cccc(Cl)c5)nn4)c3)c(/C=C/c3ccc(C#N)cc3)nc12	> 64	> 64	> 64	> 64	> 64	> 64	> 64	> 64	> 64
N#Cc1ccc(/C=C/c2nc3ccccc3c(=O)n2-c2cccc(OCc3cn(Cc4ccc(Br)cc4)nn3)c2)cc1	> 64	16 (≈ 26 µM)	> 64	> 64	> 64	> 64	> 64	> 64	> 64
Cc1nc2ccccc2c(=O)n1-c1cccc(OCc2cn(-c3cccc(O)c3)nn2)c1	> 64	> 64	> 64	> 64	> 64	> 64	> 64	> 64	> 64
N#Cc1ccc(/C=C/c2nc3ccccc3c(=O)n2-c2cccc(OCc3cn(Cc4cccc(Br)c4)nn3)c2)cc1	> 64	0.5 (≈ 0.812 µM)	> 64	> 64	> 64	> 64	> 64	> 64	> 64
NNC(=O)c1ccncc1 [ISONIAZID]	–	–	0.03 (≈ 0.219 µM)	–	–	–	–	–	–
Cc1cccc2c(=O)n(-c3cccc(OCc4cn(-c5cccc(Cl)c5)nn4)c3)c(C)nc12	> 64	> 64	> 64	> 64	> 64	> 64	> 64	> 64	> 64
N#Cc1ccc(/C=C/c2nc3ccccc3c(=O)n2-c2cccc(OCc3cn(-c4cccc(C(=O)O)c4)nn3)c2)cc1	> 64	4 (≈ 7.06 µM)	> 64	> 64	> 64	> 64	> 64	> 64	> 64
COc1ccc(Cn2cc(COc3cccc(-n4c(/C=C/c5ccc(C#N)cc5)nc5ccccc5c4=O)c3)nn2)cc1	> 64	0.5 (≈ 0.882 µM)	> 64	> 64	> 64	> 64	> 64	> 64	> 64
Cc1nc2ccccc2c(=O)n1-c1cccc(-n2cc(-c3ccccc3)nn2)c1	> 64	> 64	> 64	> 64	> 64	> 64	> 64	> 64	> 64
Cc1nc2ccccc2c(=O)n1-c1cccc(OCc2cn(-c3cccc(C(=O)O)c3)nn2)c1	> 64	> 64	> 64	> 64	> 64	> 64	> 64	> 64	> 64
COc1cc(-n2cc(COc3cccc(-n4c(C)nc5ccccc5c4=O)c3)nn2)cc(OC)c1OC	> 64	> 64	> 64	> 64	> 64	> 64	> 64	> 64	> 64
N#Cc1ccc(/C=C/c2nc3ccccc3c(=O)n2-c2cccc(OCc3cn(-c4ccc(C(F)(F)F)cc4)nn3)c2)cc1	> 64	4 (≈ 6.77 µM)	> 64	> 64	> 64	> 64	> 64	> 64	> 64
N#Cc1ccc(/C=C/c2nc3ccccc3c(=O)n2-c2cccc(OCc3cn(-c4cccc(F)c4)nn3)c2)cc1	> 64	0.5 (≈ 0.925 µM)	> 64	> 64	> 64	> 64	> 64	> 64	> 64
CC(C)C[C@@H]1NC(=O)[C@@H](Cc2ccccc2)NC(=O)[C@H](CCN)NC(=O)[C@@H](NC(=O)[C@H](CCN)NC(=O)[C@@H](N)[C@@H](C)O)CCNC(=O)[C@H]([C@@H](C)O)NC(=O)[C@H](CCN)NC(=O)[C@H](CCN)NC1=O [POLYMYXIN B NONAPEPTIDE] (H-T[Dab][Dab][Dab][dF]L[Dab][Dab]T; lactam 3-C)	–	–	–	–	–	–	–	> 128	> 128
CCC(C)(C)c1ccc(OCc2cn(-c3cccc(-n4c(/C=C/c5ccc(C#N)cc5)nc5ccccc5c4=O)c3)nn2)cc1	> 64	> 64	–	> 64	> 64	> 64	> 64	> 64	> 64
Cc1nc2ccccc2c(=O)n1-c1cccc(OCc2cn(-c3ccc(F)c(Cl)c3)nn2)c1	> 64	> 64	> 64	> 64	> 64	> 64	> 64	> 64	> 64
Cc1ccc(C)c(OCc2cn(-c3cccc(-n4c(C)nc5ccccc5c4=O)c3)nn2)c1	> 64	> 64	> 64	> 64	> 64	> 64	> 64	> 64	> 64
CCC(C)(C)c1ccc(OCc2cn(-c3cccc(-n4c(C)nc5ccccc5c4=O)c3)nn2)cc1	> 64	> 64	> 64	> 64	> 64	> 64	> 64	> 64	> 64
N#Cc1ccc(/C=C/c2nc3ccccc3c(=O)n2-c2cccc(OCc3cn(Cc4ccc([N+](=O)[O-])cc4)nn3)c2)cc1	> 64	2 (≈ 3.44 µM)	> 64	> 64	> 64	> 64	> 64	> 64	> 64
O=c1c2ccccc2nc(/C=C/c2ccc(Cl)cc2)n1-c1cccc(OCc2cn(-c3cccc(F)c3)nn2)c1	> 64	4 (≈ 7.27 µM)	> 64	> 64	> 64	> 64	> 64	> 64	> 64
Cc1nc2ccccc2c(=O)n1-c1cccc(OCc2cn(-c3ccc(C(=O)O)cc3)nn2)c1	> 64	> 64	> 64	> 64	> 64	> 64	> 64	> 64	> 64
Cc1nc2ccccc2c(=O)n1-c1cccc(OCc2cn(-c3cccc(Cl)c3)nn2)c1	> 64	> 64	> 64	> 64	> 64	> 64	> 64	> 64	> 64
Cc1ccc(-n2cc(COc3cccc(-n4c(C)nc5ccccc5c4=O)c3)nn2)cc1[N+](=O)[O-]	> 64	> 64	> 64	> 64	> 64	> 64	> 64	> 64	> 64
O=c1c2ccccc2nc(/C=C/c2ccc(Cl)cc2)n1-c1cccc(-n2cc(-c3ccccc3)nn2)c1	> 64	> 64	> 64	> 64	> 64	> 64	> 64	> 64	> 64
Cc1cc(-n2cc(COc3cccc(-n4c(C)nc5ccccc5c4=O)c3)nn2)cc(C)c1C	> 64	> 64	> 64	> 64	> 64	> 64	> 64	> 64	> 64
